# Measured values as given in publication PMC2191014 (The Journal of Experimental Medicine, 1993).
# Non-standard residues stand in square brackets, D forms with d. Residues, ends and D or L forms follow the SMILES beside them.
# How the values were obtained:
# NOD mice [1] = experiment: Mortality and symptoms during chronic treatment, second experiment; format: in vivo, mouse (NOD)
# How it was run: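 Female NOD mice received 500 nmol test peptide in HBSS, i.p. and s.c., from 3 wk of age for 20 wk. Thereafter peptide was co-injected with ketotifen 3 mg/kg […] (13 mice). Controls were ketotifen only (15) and HBSS only (15).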
# Ad = biological target: T1, Ad (Mus musculus, UniProt P01921+P04228); experiment: Competition for antigen presentation of OVA 323-339 to hybridoma DO11.10; format: cell-based
# T1 sequence (P01921 28-265): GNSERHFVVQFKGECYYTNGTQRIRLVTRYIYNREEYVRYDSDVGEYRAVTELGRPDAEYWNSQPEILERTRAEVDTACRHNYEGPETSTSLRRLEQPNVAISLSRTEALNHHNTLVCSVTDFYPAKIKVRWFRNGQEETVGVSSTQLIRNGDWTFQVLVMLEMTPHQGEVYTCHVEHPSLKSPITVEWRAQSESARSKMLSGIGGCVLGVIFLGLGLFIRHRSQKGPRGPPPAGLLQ
# T1 sequence (P04228 24-256): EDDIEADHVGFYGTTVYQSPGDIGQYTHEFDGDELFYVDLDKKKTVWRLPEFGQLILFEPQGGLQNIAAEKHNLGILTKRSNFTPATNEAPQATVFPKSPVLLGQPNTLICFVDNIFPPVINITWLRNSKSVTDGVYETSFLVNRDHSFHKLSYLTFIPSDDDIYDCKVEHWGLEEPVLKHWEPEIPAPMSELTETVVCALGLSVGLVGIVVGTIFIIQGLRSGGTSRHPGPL
# How it was run: (§1)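 LK cells (2.5 × 10^4/well) served as APC. They were preincubated 24 h with antigenic peptide plus competitor peptide in RPMI 1640 with 10% FCS, then irradiated (2,000 rad) and washed. Hybridoma cells (5 × 10^4/well) were added for 24 h. Supernatant was transferred to 10^4 CTLL cells, and IL-2 was read as thymidine uptake over the last 4 h of the 24-h CTLL culture.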
# [2] = Peptide-specific antibodies by ELISA in sera of chronically treated mice; format: in vivo, mouse (NOD); conditions: for peptide-specific IgG antibodies / peptide-specific IgM antibodies: ELISA, sera of chronically treated mice
# How it was run: (§2)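 ELISA on sera of individual chronically peptide-treated NOD mice at several time points. Wells were coated with 250 ng peptide in PBS at 4°C overnight and blocked with 2% BSA, 37°C, 30 min. Diluted sera ran 1 h at 37°C, then phosphatase-conjugated anti-mouse Ig, IgG or IgM (1:500) 2 h at 37°C. p-Nitrophenyl phosphate (1 mg/ml) ran 45 min, read at OD 405. Uncoated-well background was subtracted from duplicate means.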
# [3] = Peptide-specific antibodies in mice of the Fig. 3 B experiment; format: in vivo, mouse (NOD); conditions: data not shown
# How it was run: as §2
# NOD mice [4] = experiment: Mortality and hypersensitivity during chronic treatment, first experiment; format: in vivo, mouse (NOD); conditions: after 10-18 wk of treatment; 500 nmol chronic
# How it was run: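 Female NOD mice from 3 wk of age got 500 nmol test peptide in HBSS, i.p. and s.c. at multiple sites. Schedule: five times/week for 3 wk, five times/week for a further 3 wk, then twice weekly to 22-23 wk. Groups: 18 test-peptide, 12 nonblocking-peptide and 18 HBSS-only mice.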
# Ag7 = experiment: Screening: binding to Ag7; format: cell-based, mouse (NOD); conditions: screening of peptide panel
# [5] = system: NOD mice, spontaneous autoimmune diabetes; experiment: Prevention of spontaneous diabetes in female NOD mice, first experiment; format: in vivo, mouse (NOD)
# How it was run: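 Female NOD mice from an SPF in-house colony were dosed from 3 wk of age with 500 nmol peptide in HBSS, i.p. and s.c. at multiple sites. The schedule was five times weekly for 3 wk, five times weekly for 3 wk more, then twice weekly to 22-23 wk. Arms: test peptide (18 mice), nonbinding control peptide (12), HBSS (18). Monitoring began at 10 wk; blood glucose ≥200 mg/dl counted as diabetic.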
# [6] = system: NOD class II MHC molecule Ag7; experiment: Competition for antigen presentation of HEL 8-29 to T cell hybridoma 2D12.1; format: cell-based, mouse (NOD); conditions: APC NOD splenocytes, 80 nM HEL 8-29, competitor up to 100 μM
# How it was run: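 NOD splenocytes (2.5 × 10^5/well) served as APC. They were held 24 h with antigenic peptide and competitor in RPMI 1640 + 10% FCS, then irradiated at 2,000 rad and washed before 5 × 10^4 hybridoma cells were added. After 24 h, supernatant went onto 10^4 CTLL cells. IL-2 was measured by thymidine incorporation during the final 4 h of the 24-h CTLL culture.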
# Ek = experiment: Competition for antigen presentation of HEL 1-18 to hybridoma 2G7.1; format: cell-based, mouse; conditions: APC LK cells, 2 μM HEL 1-18, competitor up to 100 μM
# How it was run: as §1
# Ed = experiment: Competition for antigen presentation of HEL 105-120 to hybridoma 1H11.3; format: cell-based, mouse; conditions: APC LK cells, 500 nM HEL 105-120, competitor up to 100 μM
# How it was run: as §1
# [7] = system: Ag7-restricted T cell response; conditions: cited from earlier work
Molecule,mortality (NOD mice [1]; P1 mixed with ketotifen (3 mg/kg) after 20 wk of treatment),symptoms after adding ketotifen (NOD mice [1]; P1 mixed with ketotifen (3 mg/kg) after first signs of postinjection fatigue (20 wk of treatment)),IC50 (Ad) [µM],peptide-specific IgG antibodies [2],peptide-specific IgM antibodies [2],fraction of mice antibody negative ([2]; after 13 wk of treatment),animals producing antibodies against the peptide [3],mortality (died/total) (NOD mice [4]),binding to Ag7 (Ag7),"effect on antigen presentation by Ad (Ad; APC LK cells, 1 μM OVA 323-339, hybridoma DO11.10, competitor up to 100 μM)","plateau level of diabetic animals ([5]; by 22 wk of age, control groups (P2, 12 mice, or solvent)) [%]","effect on spontaneous diabetes (summary) ([5]; chronic administration from 3 wk of age on, female NOD mice)",effect on antigen presentation by Ag7 [6],effect on antigen presentation by Ek (Ek),fraction of mice nonresponders ([2]; chronic treatment),effect on antigen presentation by Ed (Ed),Ag7-restricted T cell response of NOD mice [7]
"CC(C)[C@H](NC(=O)[C@@H](NC(=O)[C@H](Cc1ccc(O)cc1)NC(=O)[C@@H](NC(=O)[C@H](N)Cc1ccc(O)cc1)[C@@H](C)O)[C@@H](C)O)C(=O)N[C@@H](Cc1c[nH]cn1)C(=O)N[C@@H](C)C(=O)N[C@@H](C)C(=O)N[C@@H](Cc1c[nH]cn1)C(=O)N[C@@H](C)C(=O)N[C@@H](Cc1ccc(O)cc1)C(=O)N[C@H](C(=O)N[C@@H](Cc1ccc(O)cc1)C(=O)N[C@@H](C(=O)O)[C@H](C)O)[C@@H](C)O [P1, yTYTVHAAHAYTYt] (H-[dY]TYTVHAAHAYTY[dT]-OH)",no mortality occurred,symptomless,~20,IgG,no IgM,Approximately half,3 of 13 animals,6/18,,,,,,,,,
KMKMVHAAHAKMKM [P2],,,,no IgG,exclusively of IgM isotype,,,1/12,fails to bind,inhibited antigen presentation,60,no effect on the disease,not that by As7,inhibited antigen presentation,Approximately half,not that by As7 and Ea,
sheep insuline: sheep insulin used as antigen in NOD mice,,,,,,,,,,,,,,,,,strong
